Laboratory results from ChEMBL document CHEMBL1122160, “Structure--activity relationships of nogalamycin analogues” (1982).

Legend:
L1210 [1] = experiment: Micromolar concentration required to inhibit the growth of L1210 cells by 50% was determined; format: functional; conditions: Mus musculus, read-out: ID50 (the source's name)
L1210 [2] = experiment: Micromolar concentration required to inhibit the growth of L1210 cells by 90% was determined; format: functional, Mus musculus
Mus musculus [3] = experiment: […] percent increase in life span of mice injected intraperitoneally with P-388 leukemia after administration (50 mg/kg)/day; format: functional
Procedure, shortened: (§1)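 P-388 leukemia cells (10^6) implanted intraperitoneally in mice on day 0, following a standard National Cancer Institute protocol. Drug was given daily on days 1-9, or on days 1, 5 and 9 for some analogues. Dose level is as in each line.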

Mus musculus [4] = experiment: Tested for antitumor activity in vivo and the weight change in grams for the tumor in mouse was determined; format: functional
Procedure, shortened: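 Mice received 10^6 P-388 leukemia cells intraperitoneally on day 0, following the standard NCI protocol. Drug was injected daily on days 1-9, or only on days 1, 5 and 9 for certain analogues.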

Mus musculus [5] = experiment: […] percent increase in life span of mice injected intraperitoneally with P-388 leukemia after administration (1.25 mg/kg)/day; format: functional; procedure, shortened: as §1
Mus musculus [6] = experiment: […] percent increase in life span of mice injected intraperitoneally with P-388 leukemia after administration (8 mg/kg)/day; format: functional; procedure, shortened: as §1
Mus musculus [7] = experiment: […] percent increase in life span of mice injected intraperitoneally with P-388 leukemia after administration (33 mg/kg)/day; format: functional; procedure, shortened: as §1
Mus musculus [8] = experiment: […] percent increase in life span of mice injected intraperitoneally with P-388 leukemia after administration (12.5 mg/kg)/day; format: functional; procedure, shortened: as §1
Mus musculus [9] = experiment: […] percent increase in life span of mice injected intraperitoneally with P-388 leukemia after administration (20 mg/kg)/day; format: functional; procedure, shortened: as §1
Mus musculus [10] = experiment: […] percent increase in life span of mice injected intraperitoneally with P-388 leukemia after administration (5 mg/kg)/day; format: functional; procedure, shortened: as §1
Mus musculus [11] = experiment: In vivo percent increase in life span of mice injected intraperitoneally with P-388 leukemia after administration (25 mg/kg)/day
Mus musculus [12] = experiment: […] percent increase in life span of mice injected intraperitoneally with P-388 leukemia after administration (10 mg/kg)/day; format: functional; procedure, shortened: as §1
Mus musculus [13] = experiment: […] percent increase in life span of mice injected intraperitoneally with P-388 leukemia after administration (1 mg/kg)/day; format: functional; procedure, shortened: as §1
Mus musculus [14] = experiment: […] percent increase in life span of mice injected intraperitoneally with P-388 leukemia after administration (100 mg/kg)/day; format: functional; procedure, shortened: as §1
Mus musculus [15] = experiment: […] percent increase in life span of mice injected intraperitoneally with P-388 leukemia after administration (16 mg/kg)/day; format: functional; procedure, shortened: as §1
Mus musculus [16] = experiment: […] percent increase in life span of mice injected intraperitoneally with P-388 leukemia after administration (400 mg/kg)/day; format: functional; procedure, shortened: as §1
Mus musculus [17] = experiment: […] percent increase in life span of mice injected intraperitoneally with P-388 leukemia after administration (6.25 mg/kg)/day; format: functional; procedure, shortened: as §1
Mus musculus [18] = experiment: […] percent increase in life span of mice injected intraperitoneally with P-388 leukemia after administration (40 mg/kg)/day; format: functional; procedure, shortened: as §1

`COC1CC(C)(O)Cc2cc3c(c(O)c21)C(=O)c1c(O)cc2c(c1C3=O)OC1OC2(C)C(O)C(N(C)C=O)C1O` (stereo not given) gave an IC50 (L1210 [1]) of 4.3 µM and an ID90 (L1210 [2]) greater than 5 µM.

`COC1C(C)OC(OC2CC(C)(O)Cc3cc4c(c(O)c32)C(=O)c2c(O)cc3c(c2C4=O)OC2OC3(C)C(OC(C)=O)C(N(C)C)C2OC(C)=O)C(OC)C1(C)OC` (stereo not given) was tested, and the IC50 (L1210 [1]) was 0.076 µM, the ID90 (L1210 [2]) was 0.21 µM and the ILS (Mus musculus [3]) was 41%. It also gave a Weight change (Mus musculus [4]) of -0.6 g.

With `CNC1C(O)C2Oc3c(cc(O)c4c3C(=O)c3cc5c(c(O)c3C4=O)C(OC)CC(C)(O)C5)C(C)(O2)C1O` (stereo not given) the IC50 (L1210 [1]) was 0.38 µM, the ID90 (L1210 [2]) was 0.11 µM and the ILS (Mus musculus [5]) was 73%. For the same molecule, the Weight change (Mus musculus [4]) was -1.3 g.

`CSC1CC(C)(O)Cc2cc3c(c(O)c21)C(=O)c1c(O)cc2c(c1C3=O)OC1OC2(C)C(O)C(N(C)C)C1O` (stereo not given) showed an IC50 (L1210 [1]) of 0.13 µM, an ID90 (L1210 [2]) of 0.34 µM and an ILS (Mus musculus [6]) of 37%. For the same molecule, the Weight change (Mus musculus [4]) was -3.1 g.

`CNC1C(O)C2Oc3c(cc(O)c4c3C(=O)c3cc5c(c(O)c3C4=O)C(OC3OC(C)C(OC)C(C)(OC)C3OC)CC(C)(O)C5)C(C)(O2)C1O` (stereo not given) showed an IC50 (L1210 [1]) of 0.88 µM, an ID90 (L1210 [2]) greater than 1 µM and an ILS (Mus musculus [7]) of 24%. For the same molecule, the Weight change (Mus musculus [4]) was -0.6 g.

Work on `COC1CC(C)(O)Cc2cc3c(c(O)c21)C(=O)c1c(O)cc2c(c1C3=O)OC1OC2(C)C(O)C(N(C)C)C1O` (stereo not given) yielded an IC50 (L1210 [1]) of 0.061 µM, an ID90 (L1210 [2]) of 0.13 µM and an ILS (Mus musculus [8]) of 197%. It also gave a Weight change (Mus musculus [4]) of -0.4 g.

For `COC1C(C)OC(OC2CC(C)(O)Cc3cc4c(c(OC(C)=O)c32)C(=O)c2c(O)cc3c(c2C4=O)OC2OC3(C)C(OC(C)=O)C(N(C)C)C2OC(C)=O)C(OC)C1(C)OC` (stereo not given), the IC50 (L1210 [1]) was 0.017 µM, the ID90 (L1210 [2]) was 0.041 µM and the ILS (Mus musculus [9]) was 37%. The Weight change (Mus musculus [4]) was -0.1 g.

In the case of `COC1C(C)OC(OC2CC(C)(O)Cc3cc4c(c(O)c32)C(=O)c2c(O)cc3c(c2C4=O)OC2OC3(C)C(O)C(N(C)C)C2O)C(OC)C1(C)OC` (stereo not given), the IC50 (L1210 [1]) is reported as 0.18 µM, the ID90 (L1210 [2]) is reported as 0.27 µM and the ILS (Mus musculus [10]) is reported as 93%. For the same molecule, the Weight change (Mus musculus [4]) was -0.2 g.

`COC(=O)C1c2cc3c(c(O)c2C(OC2OC(C)C(OC)C(C)(OC)C2OC)CC1(C)O)C(=O)c1c(O)cc2c(c1C3=O)OC1OC2(C)C(O)C(N(C)C=O)C1O` (stereo not given) gave an IC50 (L1210 [1]) greater than 1 µM, an ID90 (L1210 [2]) greater than 1 µM and a Weight change (Mus musculus [4]) of -0.1 g. For the same molecule, the ILS (Mus musculus [11]) was 12%.

With `C#CCOC1CC(C)(O)Cc2cc3c(c(O)c21)C(=O)c1c(O)cc2c(c1C3=O)OC1OC2(C)C(O)C(N(C)C)C1O` (stereo not given) the IC50 (L1210 [1]) was 0.15 µM, the ID90 (L1210 [2]) was 0.32 µM and the ILS (Mus musculus [12]) was 41%. For the same molecule, the Weight change (Mus musculus [4]) was -0.7 g.

With `COC(=O)[C@@H]1c2cc3c(c(O)c2[C@@H](O[C@@H]2O[C@@H](C)[C@H](OC)[C@@](C)(OC)[C@H]2OC)C[C@]1(C)O)C(=O)c1c(O)cc2c(c1C3=O)O[C@H]1O[C@@]2(C)[C@@H](O)[C@@H](N(C)C)[C@@H]1O` the IC50 (L1210 [1]) was 0.078 µM, the ID90 (L1210 [2]) was 0.18 µM and the ILS (Mus musculus [13]) was 49%. For the same molecule, the Weight change (Mus musculus [4]) was -0.5 g.

In the case of `CN(C)C1C(O)C2Oc3c(cc(O)c4c3C(=O)c3cc5c(c(O)c3C4=O)CCC(C)(O)C5)C(C)(O2)C1O` (stereo not given), the IC50 (L1210 [1]) is reported as 0.94 µM, the ID90 (L1210 [2]) is reported as 1.76 µM and the ILS (Mus musculus [14]) is reported as 21%. It also gave a Weight change (Mus musculus [4]) of -1.2 g.

`CNC1C(O)C2Oc3c(cc(O)c4c3C(=O)c3cc5c(c(O)c3C4=O)C(OC3OC(C)C(OC)C(C)(OC)C3OC)CC(C)(O)C5C(=O)OC)C(C)(O2)C1O` (stereo not given) gave an IC50 (L1210 [1]) of 0.36 µM, an ID90 (L1210 [2]) of 0.9 µM and a Weight change (Mus musculus [4]) of -0.5 g. It also gave an ILS (Mus musculus [11]) of 59%.

Work on `CN(C)C1C(O)C2Oc3c(cc(O)c4c3C(=O)c3cc5c(c(O)c3C4=O)C(OCCBr)CC(C)(O)C5)C(C)(O2)C1O` (stereo not given) yielded an IC50 (L1210 [1]) of 0.024 µM, an ID90 (L1210 [2]) of 0.071 µM and an ILS (Mus musculus [15]) of 60%. It also gave a Weight change (Mus musculus [4]) of -1.3 g.

`COC(=O)C1c2cc3c(c(O)c2CCC1(C)O)C(=O)c1c(O)cc2c(c1C3=O)OC1OC2(C)C(O)C(N(C)C)C1O` (stereo not given) gave an IC50 (L1210 [1]) of 0.58 µM, an ID90 (L1210 [2]) of 1.51 µM and an ILS (Mus musculus [3]) of 27%. It also gave a Weight change (Mus musculus [4]) of -0.7 g.

`CN(C)C1C(O)C2Oc3c(cc(O)c4c3C(=O)c3cc5c(c(O)c3C4=O)C(N=[N+]=[N-])CC(C)(O)C5)C(C)(O2)C1O` (stereo not given) showed an IC50 (L1210 [1]) of 0.83 µM, an ID90 (L1210 [2]) of 1.76 µM and an ILS (Mus musculus [10]) of 33%. It also gave a Weight change (Mus musculus [4]) of -0.3 g.

`COc1c2c(cc3c1C(OC)CC(C)(O)C3)C(=O)c1c3c(cc(O)c1C2=O)C1(C)OC(O3)C(O)C(N(C)C)C1O` (stereo not given) showed an IC50 (L1210 [1]) of 4.5 µM, an ID90 (L1210 [2]) of 9.7 µM and an ILS (Mus musculus [9]) of 25%. For the same molecule, the Weight change (Mus musculus [4]) was 0.6 g.

For `CN(C)C1C(O)C2Oc3c(cc(O)c4c3C(=O)c3cc5c(c(O)c3C4=O)CCC(C)(O)C5C(=O)O)C(C)(O2)C1O` (stereo not given), the IC50 (L1210 [1]) was 5.6 µM, the ID90 (L1210 [2]) was 14.5 µM and the ILS (Mus musculus [16]) was -4%. The Weight change (Mus musculus [4]) was 0.2 g.

With `COC(=O)C1c2cc3c(c(O)c2C(OC2OC(C)C(OC)C(C)(OC)C2OC)CC1(C)O)C(=O)c1c(O)cc2c(c1C3=O)OC1OC2(C)C(OC(C)=O)C(N(C)C)C1OC(C)=O` (stereo not given) the IC50 (L1210 [1]) was 0.069 µM, the ID90 (L1210 [2]) was 0.185 µM and the ILS (Mus musculus [17]) was 3%. For the same molecule, the Weight change (Mus musculus [4]) was -0.3 g.

In the case of `COCCNC1CC(C)(O)Cc2cc3c(c(O)c21)C(=O)c1c(O)cc2c(c1C3=O)OC1OC2(C)C(O)C(N(C)C)C1O` (stereo not given), the IC50 (L1210 [1]) is reported as 1.04 µM, the ID90 (L1210 [2]) is reported as 2.91 µM and the ILS (Mus musculus [18]) is reported as 40%. It also gave a Weight change (Mus musculus [4]) of 0.2 g.

Work on `C=CCOC1CC(C)(O)Cc2cc3c(c(O)c21)C(=O)c1c(O)cc2c(c1C3=O)OC1OC2(C)C(O)C(N(C)C)C1O` (stereo not given) yielded an IC50 (L1210 [1]) of 0.18 µM, an ID90 (L1210 [2]) of 0.53 µM and an ILS (Mus musculus [10]) of 25%. For the same molecule, the Weight change (Mus musculus [4]) was 0.3 g.

With `COC1C(C)OC(OC2CC(C)(O)Cc3cc4c(c(O)c32)C(=O)c2c(O)cc3c(c2C4=O)OC2OC3(C)C(O)C(N(C)C=O)C2O)C(OC)C1(C)OC` (stereo not given) the IC50 (L1210 [1]) was greater than 1 µM, the ID90 (L1210 [2]) was greater than 1 µM and the ILS (Mus musculus [3]) was 0%. It also gave a Weight change (Mus musculus [4]) of 0.1 g.

`CN(C)C1C(O)C2Oc3c(cc(O)c4c3C(=O)c3cc5c(c(O)c3C4=O)C(N)CC(C)(O)C5)C(C)(O2)C1O` (stereo not given) showed an IC50 (L1210 [1]) of 0.97 µM, an ID90 (L1210 [2]) of 2 µM and an ILS (Mus musculus [18]) of 47%. For the same molecule, the Weight change (Mus musculus [4]) was 0.2 g.
